The source of these data is ChEMBL document CHEMBL1268911, “Novel agonists and antagonists for human protease activated receptor 2” (J Med Chem, 2010).

The source made the active and inactive calls. The calls are words filed in the database; no cut-off is given here.

The first assay concerns the target T1, Proteinase-activated receptor 2 (Homo sapiens, UniProt P55085).
T1 sequence (P55085 whole entry): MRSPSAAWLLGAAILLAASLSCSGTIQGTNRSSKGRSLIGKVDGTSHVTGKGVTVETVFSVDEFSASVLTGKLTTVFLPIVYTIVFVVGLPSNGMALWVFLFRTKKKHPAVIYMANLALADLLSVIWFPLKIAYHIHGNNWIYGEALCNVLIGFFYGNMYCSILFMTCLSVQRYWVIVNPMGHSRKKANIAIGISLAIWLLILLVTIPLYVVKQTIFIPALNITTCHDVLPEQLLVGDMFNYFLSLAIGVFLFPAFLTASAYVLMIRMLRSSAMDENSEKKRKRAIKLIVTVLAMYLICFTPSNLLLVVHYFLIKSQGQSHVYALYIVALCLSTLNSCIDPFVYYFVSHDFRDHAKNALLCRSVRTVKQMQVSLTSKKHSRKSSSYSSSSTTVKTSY
Kind of assay: Agonist activity at human PAR2 receptor in HEK293 cells assessed as induction of intracellular calcium release.
Settings: not given
Type of assay: functional, cell-based.
`CC[C@H](C)[C@H](NC(=O)[C@H](CC1CCCCC1)NC(=O)c1ccco1)C(N)=O`: the EC50 (as a rule, the concentration that produces a half-maximal response) was greater than 50 µM.

Take `CC[C@H](C)[C@H](NC(=O)[C@H](CC1CCCCC1)NC(=O)c1coc(C)n1)C(N)=O`: the EC50 is greater than 100 µM. For `CC[C@H](C)[C@H](NC(=O)[C@H](CC1CCCCC1)NC(=O)c1cnccn1)C(N)=O`, the EC50 was greater than 100 µM.

For another assay, the target named is T2, Proteinase-activated receptor 1 (Homo sapiens) (UniProt P25116).
T2 sequence (whole entry): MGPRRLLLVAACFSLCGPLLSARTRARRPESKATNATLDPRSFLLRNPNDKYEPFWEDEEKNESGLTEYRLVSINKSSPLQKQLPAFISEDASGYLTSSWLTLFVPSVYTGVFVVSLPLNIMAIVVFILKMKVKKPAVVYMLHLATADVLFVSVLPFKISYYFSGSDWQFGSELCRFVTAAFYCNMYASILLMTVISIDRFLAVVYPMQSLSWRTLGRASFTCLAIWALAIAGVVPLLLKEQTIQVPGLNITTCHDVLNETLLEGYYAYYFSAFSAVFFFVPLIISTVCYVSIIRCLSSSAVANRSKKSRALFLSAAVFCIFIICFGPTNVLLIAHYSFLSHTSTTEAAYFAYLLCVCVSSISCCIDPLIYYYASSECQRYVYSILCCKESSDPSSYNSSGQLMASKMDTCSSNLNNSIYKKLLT
Put plainly: Agonist activity at human PAR1 receptor in HEK293 cells relative to TFLLR-NH2. The assay is classed as functional, cell-based.
Settings: not given
As for `CC[C@H](C)[C@H](NC(=O)[C@H](Cc1ccccc1)NC(=O)c1ccco1)C(N)=O`, the result was Active.

A further assay has as its target Proteinase-activated receptor 2 (Homo sapiens) (UniProt P55085). Put plainly: Agonist activity at PAR2 receptor in human HT-29 cells assessed as induction of intracellular calcium release at 1 uM relative to SLIGRLI-NH2. The assay is classed as functional, cell-based.
Settings: not given
The procedure, abridged: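 HT29 cells, Fluo-3 AM loaded, in HBSS/HEPES/probenecid buffer pH 7.4 with 2% DMSO final. Each agonist given once at 1 μM. Fluorescence (ex 495/em 520 nm) was read over 60 s after addition, and iCa2+ release was compared with SLIGRLI-NH2.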
For orientation: A change in cytosolic calcium serves as a functional read-out for many receptors and channels.
With `CC[C@H](C)[C@H](NC(=O)[C@H](CC1CCCCC1)NC(=O)c1ccno1)C(=O)NCCC(=O)N1CCC(CN)CC1`, the Activity stood at 97%. On to `CC[C@H](C)[C@H](NC(=O)[C@H](CC1CCCCC1)NC(=O)c1ccno1)C(=O)NCCC(=O)Nc1ccc(CCN)cc1`, for which the Activity is 130%. Same read-out and setting: the same measure for `CC[C@H](C)[C@H](NC(=O)[C@H](CC1CCCCC1)NC(=O)c1ccno1)C(=O)NCCCN`: 57%; for `CC[C@H](C)[C@H](NC(=O)[C@H](CC1CCCCC1)NC(=O)c1ccno1)C(=O)NCCCCC(=O)N1CCC(CN)CC1`: 181%. Regarding `CC[C@H](C)[C@H](NC(=O)[C@H](CC1CCCCC1)NC(=O)c1ccno1)C(=O)NCCCCC(=O)NCc1cccnc1`, the Activity stood at 130%. In the case of `CC[C@H](C)[C@H](NC(=O)[C@H](CC1CCCCC1)NC(=O)c1ccno1)C(=O)NCCCCCN`, the Activity worked out at 60%.

Regarding `CC[C@H](C)C(NC(=O)[C@H](CC1CCCCC1)NC(=O)c1ccno1)C(=O)NCCC(=O)NCc1cccnc1` (single isomer, unassigned), the Activity amounted to 122%. Still for that read-out and setting: the same measure for `CC[C@H](C)[C@H](NC(=O)[C@H](CC1CCCCC1)NC(=O)c1ccno1)C(=O)NCCCCC(=O)Nc1ccc(CCN)cc1`: 142%.

A further assay has the same target. Put plainly: Antagonist activity at PAR2 receptor in human HT-29 cells assessed as inhibition of intracellular calcium release at 5 uM relative to SLIGRLI-NH2. The assay is classed as functional, cell-based. Further details: scale not given: the % may be the effect or the level left.
Settings: not given
The procedure, abridged: (§1)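 Single-point inhibition in Fluo-3-loaded HT29 cells. Antagonist was given at 5 or 50 μM before 2.5 μM SLIGRLI-NH2. Calcium efflux was read as fluorescence and expressed as percent inhibition, with 100% meaning complete block.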
As for `CC[C@H](C)[C@H](NC(=O)[C@H](CC1CCCCC1)NC(=O)c1ccno1)C(=O)N1CCc2ccccc2C1`, the Activity was determined as 40%. As to `CC[C@H](C)[C@H](NC(=O)[C@H](CC1CCCCC1)NC(=O)c1ccno1)C(=O)Nc1ccccc1-c1ccccc1`, the Activity worked out at 40%. Turning to `CC[C@H](C)[C@H](NC(=O)[C@H](CC1CCCCC1)NC(=O)c1ccno1)C(=O)N1CCN(c2ccccc2)CC1`, the Activity stood at 40%. On to `CC[C@H](C)[C@H](NC(=O)[C@H](CC1CCCCC1)NC(=O)c1ccno1)C(=O)N1CCC2(CCc3ccccc32)CC1`, for which the Activity came to 40%. As to `CC[C@H](C)[C@H](NC(=O)[C@H](CC1CCCCC1)NC(=O)c1ccno1)C(=O)Nc1cccc2ccccc12`, the Activity turned out to be 40%. Still for that read-out and setting: under `CC[C@H](C)[C@H](NC(=O)[C@H](CC1CCCCC1)NC(=O)c1ccno1)C(=O)N1CCN(c2ccccc2C)CC1` stands 40%.

The target of another assay is T1, Proteinase-activated receptor 2. Kind of assay: Antagonist activity at PAR2 receptor in human HT-29 cells assessed as inhibition of intracellular calcium release. Type of assay: functional, cell-based. The following applies: read-out: IC50.
For `CC[C@H](C)[C@H](NC(=O)[C@H](CC1CCCCC1)NC(=O)c1ccno1)C(=O)Nc1ccc(CC(=O)N2CCOCC2)cc1`, the IC50 came to 57 µM.

The assay is the same for the next values; noted with them: read-out: pIC50 (converted).
Take `CC[C@H](C)[C@H](NC(=O)[C@H](CC1CCCCC1)NC(=O)c1ccno1)C(=O)N1CCC2(CCc3ccccc32)CC1`: the IC50 is 7.94 µM.

Another assay shares this target. Kind of assay: Agonist activity at PAR2 receptor in human HT-29 cells assessed as induction of intracellular calcium release. The assay is classed as functional, cell-based.
Settings: not given
Consider `CC[C@H](C)[C@H](NC(=O)[C@H](CC1CCCCC1)NC(=O)c1ccno1)C(=O)Nc1cccc(C(=O)N2CCC(CN)CC2)c1`, for which the EC50 was 2.2 µM. For `CC[C@H](C)[C@H](NC(=O)[C@H](CC1CCCCC1)NC(=O)c1ccno1)C(=O)NCc1ccc(C(=O)N2CCC(CN)CC2)cc1`, the EC50 came to 1.1 µM. Turning to `CC[C@H](C)[C@H](NC(=O)[C@H](CC1CCCCC1)NC(=O)c1ccno1)C(=O)N1CCCCC1C(=O)N1CCC(CN)CC1` (stereo partly specified), the EC50 turned out to be 7.1 µM. Turning to `CC[C@H](C)[C@H](NC(=O)[C@H](CC1CCCCC1)NC(=O)c1ccno1)C(=O)N1CCCC(C(=O)N2CCC(CN)CC2)C1` (stereo partly specified), the concentration for a half-maximal effect (EC50) came to 17.1 µM. On the same count and under the same terms, the same measure for `CC[C@H](C)[C@H](NC(=O)[C@H](CC1CCCCC1)NC(=O)c1ccno1)C(=O)NC1CCN([C@@H](CC(C)C)C(=O)N2CCC(CN)CC2)C1=O` (stereo partly specified): 13.5 µM; for `CC[C@H](C)[C@H](NC(=O)[C@H](CC1CCCCC1)NC(=O)c1ccno1)C(=O)N1CCC(C(=O)N2CCC(CN)CC2)CC1`: 13.7 µM. For `CC[C@H](C)[C@H](NC(=O)[C@H](CC1CCCCC1)NC(=O)c1ccno1)C(=O)Nc1ccc(C(=O)N2CCC(CN)CC2)cc1`, the EC50 is greater than 50 µM.

The same assay, now with this note: ht-29.
In the case of `CC[C@H](C)[C@H](NC(=O)[C@H](CC1CCCCC1)NC(=O)c1ccno1)C(=O)N[C@H]1CCC2SC[C@@H](C(=O)N3CCC(CN)CC3)N2C1=O` (stereo partly specified), the half-maximal effective concentration (EC50) was 6.1 µM.

The target of the next assay is Proteinase-activated receptor 2 (Homo sapiens) (UniProt P55085). Kind of assay: Agonist activity at PAR2 receptor in human HT-29 cells assessed as induction of intracellular calcium release at 50 uM relative to […]. Type of assay: functional, cell-based.
Settings: not given
In short, it runs like this:
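HT29 cells loaded with Fluo-3 AM in HBSS/HEPES/probenecid, pH 7.4. Compounds were tested at one concentration, 50 μM, and Ca2+ release (ex 495/em 520 nm, 60 s read) was expressed relative to 2-furoyl-LIGRLI-NH2 at the same concentration.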
In the case of `CC[C@H](C)[C@H](NC(=O)[C@@H](NC(=O)c1ccco1)C1CCCCC1)C(N)=O`, the Activity came to 12%. For `CC(C)C[C@H](NC(=O)c1ccco1)C(=O)N[C@@H](CC1CCCCC1)C(N)=O`, the Activity amounted to 43%. The same measure, in the same setting: the same measure for `CC[C@H](C)[C@H](NC(=O)[C@H](CC(C)C)NC(=O)c1ccco1)C(N)=O`: 38%. As for `CC(C)C[C@H](NC(=O)c1ccco1)C(=O)N[C@@H](Cc1ccccc1)C(N)=O`, the Activity is 22%. On to `CC[C@H](C)[C@H](NC(=O)[C@H](CC1CCCCC1)NC(=O)c1ccco1)C(N)=O`, for which the Activity amounted to 58%.

Turning to `CC(C)C[C@H](NC(=O)c1ccco1)C(=O)N[C@@H](Cc1ccc(F)cc1)C(N)=O`, the Activity was 19%. `CC[C@H](C)[C@H](NC(=O)[C@H](Cc1ccccc1)NC(=O)c1ccco1)C(N)=O`: the Activity was 67%.

The next assay has the same target. Put plainly: Antagonist activity at PAR2 receptor in human HT-29 cells assessed as inhibition of intracellular calcium release at 50 uM relative to SLIGRLI-NH2. The assay is classed as functional, cell-based.
Settings: not given
The procedure, abridged:
as §1
For `CC[C@H](C)[C@H](NC(=O)[C@H](CC1CCCCC1)NC(=O)c1ccno1)C(=O)N1CCC2(CCc3ccccc32)CC1`, the inhibition result was “Active”.
